From ChEMBL document CHEMBL4190388, “Discovery and Optimization of Indolyl-Containing 4-Hydroxy-2-Pyridone Type II DNA Topoisomerase Inhibitors Active against Multidrug Resistant Gram-negative Bacteria” (J Med Chem, 2018)
Values after ≈ are worked out from the molar mass of the structure shown.

How the values were obtained:
[1] = Fraction unbound in mouse plasma at 1 uM by equilibrium dialysis method; type: ADME, cell-free
[2] = test system: Mus musculus; experiment: AUC (0 to 24 hrs) in CD1 mouse plasma at 3 mg/kg, iv by LC-MS/MS analysis; type: ADME, organism-based; design: time < 24 hr, dose 3 mg/kg, route intravenous; settings: in vivo
Summary of the method: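 CD-1 mice given a single 3 mg/kg iv dose (n = 3) in 3% DMSO/saline; plasma exposure measured.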

[3] = test system: Mus musculus; experiment: Antibacterial activity against Escherichia coli infected in cyclophosphamide treated neutropenic CD1 mouse septicemia model assessed as mouse survival at 3 mg/kg, iv dosed at 1 hr post infection followed by redosing at 5 hrs post infection measured at 96 hrs post infection relative to control; type: functional
Summary of the method: (§1)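 Female CD-1 mice were made neutropenic with cyclophosphamide ip, 150 mg/kg on day −4 and 100 mg/kg on day −1. […] Compound was given iv in 3% DMSO/saline at 1 and 5 h postinfection, n = 6 per group. Percent survival was scored at 96 h postinfection.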

[4] = test system: Mus musculus; experiment: Antibacterial activity against Escherichia coli infected in cyclophosphamide treated neutropenic CD1 mouse septicemia model assessed as mouse survival at 1.5 mg/kg, iv dosed at 1 hr post infection followed by redosing at 5 hrs post infection measured at 96 hrs post infection relative to control; type: functional; summary of the method: as §1
[5] = test system: Escherichia coli; experiment: Antibacterial activity against fluoroquinolone resistant Escherichia coli SKM18 by CLSI M100-S17 protocol based method; type: functional
[6] = test system: Escherichia coli; experiment: Antibacterial activity against wild type Escherichia coli ATCC 25922 by CLSI M100-S17 protocol based method; type: functional
[7] = test system: Escherichia coli; experiment: Antibacterial activity against quinolone resistance Escherichia coli isolate ELZ4251 harboring gyrA/parC mutant by CLSI M100-S17 protocol based method; type: functional
[8] = test system: Acinetobacter baumannii; experiment: Antibacterial activity against wild type Acinetobacter baumannii ATCC BAA-747 by CLSI M100-S17 protocol based method; type: functional
[9] = test system: Acinetobacter baumannii; experiment: Antibacterial activity against fluoroquinolone resistant Acinetobacter baumannii isolate MMX2240 by CLSI M100-S17 protocol based method; type: functional
[10] = test system: Klebsiella pneumoniae; experiment: Antibacterial activity against wild type Klebsiella pneumoniae ATCC 35657 by CLSI M100-S17 protocol based method; type: functional
[11] = test system: Escherichia coli; experiment: Antibacterial activity against wild type Escherichia coli ATCC 25922 in presence of HSA by CLSI M100-S17 protocol based method; type: functional
[12] = test system: Escherichia coli; experiment: Bactericidal activity against wild type Escherichia coli ATCC 25922 assessed as reduction of bacterial load after 24 hrs by time kill assay; type: functional, organism-based
[13] = test system: Acinetobacter baumannii; experiment: Bactericidal activity against wild type Acinetobacter baumannii ATCC BAA-747 assessed as reduction of bacterial load after 24 hrs by time kill assay; type: functional, organism-based
[14] = test system: Escherichia coli; experiment: Bactericidal activity against wild type Escherichia coli ATCC 25922 assessed as reduction of bacterial load at 0.25 to 8 times MIC after 2 hrs by time kill assay; type: functional
[15] = test system: Acinetobacter baumannii; experiment: Bactericidal activity against wild type Acinetobacter baumannii ATCC BAA-747 assessed as reduction of bacterial load at 0.25 to 4 times MIC after 2 hrs by time kill assay; type: functional

SMILES	Fu [1]	AUC [2]	survival at 3 mg/kg [3]	survival at 1.5 mg/kg [4]	MIC [5]	MIC [6]	MIC [7]	MIC [8]	MIC [9]	MIC [10]	MIC [11]	Activity [12]	Activity [13]	Activity [14]	Activity [15]
COc1c(N2C[C@@H]3CCCN[C@@H]3C2)c(F)cc2c(=O)c(C(=O)O)cn(C3CC3)c12 [MOXIFLOXACIN]	0.8	640 ng·h/mL	100%	83%	–	–	–	–	–	–	–	–	–	–	–
CCc1c(-c2ccc3c(c2)cc(CN2CCC2)n3C)[nH]c(=O)c(C(=O)O)c1O	–	–	–	–	1.6 µg/mL (≈ 4.19 µM)	0.39 µg/mL (≈ 1.02 µM)	1.6 µg/mL (≈ 4.19 µM)	0.39 µg/mL (≈ 1.02 µM)	6.3 µg/mL (≈ 16.5 µM)	0.78 µg/mL (≈ 2.04 µM)	1.6 µg/mL	Dose-dependent effect	Dose-dependent effect	3 log10CFU	2 log10CFU
